# KCNQ1 pot: potentiates or activates the human KCNQ1 potassium channel; CHO-K1 KCNQ1, thallium flux FluxOR fluorescence; hits give high values; B-score at 10 µM; 0.35% of 310,000 active; AID 2648;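 active means fluorescence ratio B-score, a plate-corrected score, at least three library SD, with initial intensity B-score within 5 SD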
#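 assay system = CHO-K1 cells stably expressing KCNQ1 | medium = assay buffer, equal DMSO in all wells | timing = 37 °C overnight plating, 90-min dark dye load, 20-min compound pretreatment | measured by = kinetic FluxOR thallium fluorescence, 10-s 1-Hz baseline, 110-s post-stimulus read | measure = fluorescence change relative to baseline, converted to B score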
# KCNK3 inh: human KCNK3 channel inhibition, primary screen; O14649; B-score at 10 µM; AID 602410; CHO-KCNK3 thallium flux, FluxOR fluorescence; hits give low values; 0.84% of 340,000 active;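 active means B-score under library mean minus 4 SD, starting fluorescence ratio at most library mean plus 5 SD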;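 further: more negative B-score means stronger inhibition of thallium flux through KCNK3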
# KCC2 mod: KCC2 (human) Cl- transport modulation; 2.2% of 190,000 active; Q9H2X9; AID 1456; KCC2 cells, thallium flux FluoZin-2 fluorescence; B-score of Tl+ flux slope (higher = more flux/activation; lower = inhibition) at 10 µM;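 active means thallium flux slope and its plate-corrected score both differing from the plate sample mean at a set confidence after two filtering rounds, in either direction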;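 further: slope of fluorescence scaled to starting intensity during 10 to 20 s after thallium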
# KCNK9 block: inhibitors of human KCNK9 two-pore domain potassium channel; 1.2% of 310,000 active; B-score at 10 µM; HEK293 KCNK9, FluxOR thallium flux fluorescence; hits give low values; Q9NPC2;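 active means ratio B-score over 3 SD below the library mean, with starting fluorescence within 5 SD of its mean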;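 further: negative B-score means less thallium flux so channel inhibition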
# Target sequence (Q9NPC2 whole entry, looked up, the tested form may be a part): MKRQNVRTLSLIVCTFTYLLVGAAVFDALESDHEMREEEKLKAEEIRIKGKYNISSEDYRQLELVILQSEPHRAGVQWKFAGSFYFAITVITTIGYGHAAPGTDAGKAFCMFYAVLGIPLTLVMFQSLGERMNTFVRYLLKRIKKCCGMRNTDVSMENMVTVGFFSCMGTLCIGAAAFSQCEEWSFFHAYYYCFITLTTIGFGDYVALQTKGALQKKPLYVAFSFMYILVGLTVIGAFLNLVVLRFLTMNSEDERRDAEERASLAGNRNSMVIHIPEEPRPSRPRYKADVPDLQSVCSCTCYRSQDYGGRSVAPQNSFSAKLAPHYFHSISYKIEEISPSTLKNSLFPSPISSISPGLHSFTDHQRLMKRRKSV
# hERG protect: shields human hERG channel from block by proarrhythmic agents; Q12809; CHO-hERG, FluxOR thallium flux, dofetilide IC70 present; activation (rescue from dofetilide block), less the hit threshold, % at 10 µM; 0.51% of 310,000 active;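 active means activation above the mean of controls blocked by dofetilide plus 5 SD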;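 further: thallium influx through hERG after potassium depolarization seen as dye fluorescence rise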
# KCNQ1 inh: human KCNQ1 channel inhibition. P51787. CHO-K1 KCNQ1, FluxOR thallium flux fluorescence; hits give high values. B-score at 10 µM. 1.3% of 310,000 active. AID 2642;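 active means compounds whose thallium flux B-score, printed positive for inhibition, exceeds three library SD while starting fluorescence stays within three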;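 further: channel opened by potassium depolarization with thallium stimulus after 20 min compound exposure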
# KCNK9 block conf: confirmation of human KCNK9 potassium channel inhibitors | shares compounds with KCNK9 block | 43% of 4,900 active | HEK293 KCNK9 cells, FluxOR thallium flux fluorescence | inhibition, % at 10 µM | AID 492992;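 active means thallium signal inhibited by more than 5 SD of the compound-free buffer control wells, on both duplicate plates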;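 further: 0% = assay buffer control wells without compound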
# Kir2-1 spec: tests whether KCNK9 modulators also affect mouse Kir2.1; shares compounds with KCNK9 block; Kir2.1 cells, FluxOR thallium flux fluorescence; inhibition, % at 10 µM; 4% of 4,900 active; AID 492993;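 active means thallium signal drop more than 5 SD beyond the mean of the no-compound control wells, seen in both duplicate plates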;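 further: signal is fluorescence rise after thallium addition divided by baseline fluorescence; plate controls were assay buffer only for no effect and full block by chlorpromazine control for full effect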
# KCNK9 uninduced: second counter-screen for KCNK9 modulators: effect in non-induced cells | shares compounds with KCNK9 block | 40% of 4,900 active | non-induced KCNK9-HEK293, FluxOR thallium flux | inhibition, % at 10 µM;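 active means thallium signal drop beyond 5 SD of the untreated control mean, on both duplicate plates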;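 further: plate controls were buffer only IC0 wells for no effect and SID17386958 at its maximal inhibitory level for full effect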
# * hit, by the source's call; i = inactive; · = no result given. This is a sample that favours compounds with a hit; in the whole collection about 4.1% have one here.
SMILES,KCNQ1 pot,KCNK3 inh,KCC2 mod,KCNK9 block,hERG protect,KCNQ1 inh,KCNK9 block conf,Kir2-1 spec,KCNK9 uninduced
N#C/C(=N\O)c1nc2ccccc2s1,i,i,-0.22,i,-16,i,·,·,·
CCCN(CC(=O)Nc1ccc(F)c(F)c1F)C(=O)Cc1ccc(OC)c(S(=O)(=O)N2CCOCC2)c1,·,i,·,·,·,·,·,·,·
CCCCSc1nnc(-c2ccccc2)c2ccccc12,i,i,-0.24,-15*,-17,i,38%*,i,42%*
Cc1ccc(Cl)cc1N1CCN(S(=O)(=O)c2cccc(S(=O)(=O)N3CCCC3)c2)CC1,i,-11*,-0.36,-10*,-7,i,49%*,i,32%*
CC(C)c1ccc(/C=C/C(=O)NCCCc2ccccc2)cc1,i,i,-1.4,i,-5,6*,i,i,i
COc1ccc(N(CC(=O)NCC2CCCO2)C(=O)CCC(=O)Nc2cc(C)on2)cc1OC (centres undefined),i,i,·,i,-4,i,·,·,·
CCOC(=O)C1CCCN(Cc2ccc(O)c(OC)c2)C1 (centres undefined),i,i,0.0055,i,-10,i,·,·,·
Cc1c(C(=O)O)cccc1-c1ccc(/C=N/n2cnnc2)o1,i,i,·,i,-8,i,·,·,·
Cc1[nH]c(=O)n(C(C)C)c(=O)c1Br,·,i,·,·,·,·,·,·,·
O=C(c1cc2cc(F)ccc2[nH]1)N1CCN(c2cccc(Cl)c2)CC1,i,i,·,i,-6,i,i,i,i
C(=N\N(Cc1ccccc1)c1ccccc1)/c1ccco1,i,i,-0.0057,-8.1*,-14,i,i,i,42%*
CCCCCCCc1ccc(-c2ccc(O)cc2)nc1,i,i,0.71,i,-3,i,i,i,i
Cc1ccc(C)c(-c2nnc(NC(=O)C3=COCCO3)o2)c1,i,i,·,i,-18,i,·,·,·
Cc1cc(C)n(-c2nc3ccccc3nc2N2CCCCCC2)n1,i,i,-0.7,-9.9*,-7,i,33%*,i,40%*
Cc1ccc(CN2CCSc3ccc(C(=O)NC4CCN(Cc5ccccc5)CC4)cc32)cc1,i,i,0.32,i,-22,7*,i,i,i
COc1ccc(C(=O)Nn2c(SCC(=O)N3CCC(C)CC3)nc3ccccc3c2=O)cc1,i,i,·,i,-10,i,·,·,·
CN(C)S(=O)(=O)n1cnc([C@@H]2[C@H]3C(=O)OC[C@@H]3C[C@@]23N=CN(Cc2ccccc2)C3=O)c1,·,i,·,·,·,·,·,·,·
O=C1CSC(c2ccc3c(c2)OCO3)N1c1ccc(Oc2ccccc2)cc1 (centres undefined),i,i,-0.037,-14*,-10,i,50%*,i,i
COc1cccc(C(=O)OC(C)CN2CCCC2)c1 (centres undefined),i,i,0.86,i,-2,i,·,·,·
Cc1ccc(-n2c(C)nc3c(cnn3-c3ccc(C)c(C)c3)c2=O)cc1C,i,i,-0.28,i,-11,i,i,i,i
O=C(CCSc1ccc(F)cc1)NNC(=O)c1ccc([N+](=O)[O-])cc1,·,i,·,·,·,·,·,·,·
Cc1cc(Cl)ccc1OCC(=O)N1CCCCC1,i,i,1.2,i,-8,i,·,·,·

# Compound activity from PubChem BioAssay.
